Measurements taken from ChEMBL document CHEMBL1126613, “Centrally acting serotonergic agents. Synthesis and structure-activity relationships of C-1- or C-3-substituted derivatives of 8-hydroxy-2-(di-n-propylamino)tetralin” (J Med Chem, 1993).
“And” between values parts separate entries of the source, which are not always exact repeats. Identical values can stand only once.

Legend:
Mus musculus [1] = experiment: In vivo effective dose administered subcutaneously in mouse hypothermia assay.; assay type: functional; settings: sc
How it was run: (§1)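 Charles River CF-1 mice (18-22 g, 4 per dose), housed individually 20 min before testing. Rectal temperature taken before dosing and 20 min after (sc 0.1 mL; oral 0.2 mL by gavage needle). A drop of ≥2 °F counted as positive. Doses started at 30 mg/kg and fell by half-log until 0/4 responded.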

Mus musculus [2] = experiment: In vivo effective dose administered orally in mouse hypothermia assay (approximate ED50).; assay type: functional; settings: po; how it was run: as §1
Mus musculus [3] = experiment: Tested in vivo for the maximum temperature decrease in mouse hypothermia assay.; assay type: functional
How it was run: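 CF-1 mice (18-22 g, 4 per dose), dosed sc or orally. Rectal temperature measured before dosing and 20 min after. The mean maximum temperature drop (°F) at 20 min after any dose is recorded as an efficacy index.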

Rattus norvegicus [4] = species on record: Rattus norvegicus; experiment: Effect on the synthesis rate of 5 HTP accumulation at the dose of […] in the rat ventral limbic brain region; assay type: functional, Limbic system
Felis catus [5] = experiment: Dose on arterial blood pressure (BP) in anesthetized cat; assay type: functional
How it was run: (§2)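 Adult cats (2.5-4.0 kg) anesthetized with ketamine 11 mg/kg im, then chloralose 80 mg/kg iv. Femoral artery cannulated for blood pressure, femoral vein for drug. Ventilated, paralyzed with gallamine 4 mg/kg iv, rectal temperature held at 37-38 °C. Cumulative iv doses given at 20-min intervals. Maximum decrease reported following a 1 mg/kg iv dose.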

Rattus norvegicus [6] = species on record: Rattus norvegicus; experiment: Effect on the synthesis rate of dopamine (DOPA) accumulation at the dose of […] in the rat ventral limbic brain region; assay type: functional, Limbic system
Felis catus [7] = species on record: Felis catus; experiment: Dose at which the SND has been reduced to 50% of the pretreatment value; assay type: functional
How it was run: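 Adult cats (2.5-4.0 kg), ketamine 11 mg/kg im then chloralose 80 mg/kg iv, ventilated, gallamine-paralyzed, rectal temperature 37-38 °C. Sympathetic nerve discharge quantified by cumulative integration. Cumulative iv doses were given at 20-min intervals. Value is the dose reducing discharge to 50% of pretreatment.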

Felis catus [8] = experiment: Maximum decrease on arterial blood pressure at 1 mg/kg; assay type: functional; how it was run: as §2
Mus musculus [9] = experiment: Tested in vivo for the effective dose administered orally in mouse hypothermia assay; assay type: functional; settings: po; how it was run: as §1
Felis catus [10] = species on record: Felis catus; experiment: Maximum decrease observed; assay type: functional; set-up: unit not given here
Felis catus [11] = experiment: Effect on arterial blood pressure (BP) in anesthetized cat; assay type: functional; how it was run: as §2
Rattus norvegicus [12] = experiment: Effect on the synthesis rate of dopamine (DOPA) accumulation at the dose of 100 umol/kg in the rat ventral limbic brain region; assay type: functional, Limbic system
How it was run: (§3)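 Male Sprague-Dawley rats dosed sc with drug or vehicle at time zero. NSD 1015 (100 mg/kg ip) given 15 min later to block aromatic decarboxylase. Brain DOPA and 5-HTP measured by electrochemical detection with peak integration. Expressed as percent change from NSD 1015 plus saline controls. Control and test groups N = 6 each, compared by unpaired t test.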

Rattus norvegicus [13] = experiment: Effect on the synthesis rate of 5 HTP accumulation at the dose of 10 umol/kg in the rat ventral limbic brain region; assay type: functional, Limbic system; how it was run: as §3
Rattus norvegicus [14] = experiment: Effect on the synthesis rate of 5 HTP accumulation at the dose of 100 umol/kg in the rat ventral limbic brain region; assay type: functional, Limbic system; how it was run: as §3
Rattus norvegicus [15] = experiment: Effect on the synthesis rate of dopamine (DOPA) accumulation at the dose of 10 uM/kg in the rat ventral limbic brain region; assay type: functional, Limbic system; how it was run: as §3
Mus musculus [16] = experiment: Behavioral time in mouse face to face assay at 0 umol/kg administered perorally; assay type: functional
How it was run: (§4)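 Male CF-1 mice (Charles River, 19-29 g), 8 pairs per dose, dosed sc, ip or orally in 0.25% methylcellulose or 0.1% citric acid; 30 min absorption housed with familiar partner. Pairs from different home cages placed in small litter-floored cage; face-to-face interaction duration scored visually for 3 min. Wilcoxon rank sum (two-tailed) vs daily control, p < 0.05.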

Rattus norvegicus [17] = experiment: Effect on the synthesis rate of 5 HTP accumulation at the dose of 9.7 umol/kg in the rat ventral limbic brain region; assay type: functional, Limbic system; how it was run: as §3
Mus musculus [18] = experiment: Behavioral time in mouse face to face assay at 0.3 umol/kg administered perorally; assay type: functional; how it was run: as §4
Rattus norvegicus [19] = experiment: Effect on the synthesis rate of dopamine (DOPA) accumulation at the dose of 9.7 umol/kg in the rat ventral limbic brain region; assay type: functional, Limbic system; how it was run: as §3

**Q.** `C=CC[C@H]1c2c(cccc2OC)CC[C@H]1N(CCC)CCC` was tested. Which ED50 (Mus musculus [1]) did it give?
**A.** > 89 µmol/kg

**Q.** For `COc1cccc2c1[C@H](CC1CC1)[C@H](NCC1CC1)CC2`, which ED50 (Mus musculus [2]) is on record?
**A.** > 93 µmol/kg

**Q.** And the ED50 (Mus musculus [1])?
**A.** 23 µmol/kg

**Q.** And the TMP.decrease (Mus musculus [3])?
**A.** 6.8 degrees F

**Q.** Which Change (Rattus norvegicus [4]) does the source give for `CCC[C@H]1c2c(cccc2OC)CC[C@H]1N(CCC)CCC` here?
**A.** -3.9%

**Q.** What about the Max decrease (Felis catus [5]) of the same molecule?
**A.** 137

**Q.** And the Change (Rattus norvegicus [6])?
**A.** -14%

**Q.** And the ED50 (Felis catus [7])?
**A.** > 2.94 µmol/kg

**Q.** What about the ED50 (Mus musculus [1]) of the same molecule?
**A.** 51 µmol/kg

**Q.** And the TMP.decrease (Mus musculus [3])?
**A.** 2.8 degrees F

**Q.** And the Max decrease (Felis catus [8])?
**A.** 87

**Q.** Which ED50 (Mus musculus [9]) does the source give for `CCC[C@H]1c2c(O)cccc2CC[C@H]1N(CCC)CCC` here?
**A.** > 92 µmol/kg

**Q.** What about the ED50 (Mus musculus [1]) of the same molecule?
**A.** 9.5 µmol/kg

**Q.** And the TMP.decrease (Mus musculus [3])?
**A.** 6.9 degrees F

**Q.** What does the source list for `C=CCN[C@@H]1CCc2cccc(OC)c2[C@H]1CC1CC1` (relative stereo)?
**A.** ED50 (Mus musculus [2]): > 97 µmol/kg; ED50 (Mus musculus [1]): 24 µmol/kg; TMP.decrease (Mus musculus [3]): 6.2 degrees F

**Q.** `C=CCN[C@@H]1CCc2cccc(OC)c2[C@@H]1CC1CC1` was tested. Which ED50 (Mus musculus [1]) did it give?
**A.** 32 µmol/kg

**Q.** And the TMP.decrease (Mus musculus [3])?
**A.** 7.1 degrees F

**Q.** For `C=CC[C@@H]1c2c(cccc2OC)CC[C@H]1NCC1CC1` (relative stereo), which ED50 (Mus musculus [9]) is on record?
**A.** > 97 µmol/kg

**Q.** And the ED50 (Felis catus [7])?
**A.** 0.81 µmol/kg

**Q.** And the ED50 (Mus musculus [1])?
**A.** 10 µmol/kg

**Q.** And the TMP.decrease (Mus musculus [3])?
**A.** 11.5 degrees F

**Q.** And the Max decrease (Felis catus [10])?
**A.** 21

**Q.** What about the Max decrease (Felis catus [8]) of the same molecule?
**A.** 46

**Q.** And the BP (Felis catus [11])?
**A.** 65%

**Q.** What does the source list for `C=CC[C@H]1c2cccc(OC)c2CC[C@H]1NCCC`?
**A.** Change (Rattus norvegicus [12]): -24%; Change (Rattus norvegicus [13]): 17%; Change (Rattus norvegicus [14]): -36%; Change (Rattus norvegicus [15]): 35%

**Q.** For `CCCN[C@@H]1CCc2cccc(OC)c2[C@H]1CC1CC1`, which ED50 (Mus musculus [9]) is on record?
**A.** 99 µmol/kg

**Q.** What about the Time (Mus musculus [16]) of the same molecule?
**A.** 2 s and 5 s

**Q.** What about the Change (Rattus norvegicus [17]) of the same molecule?
**A.** -43.7%

**Q.** And the Time (Mus musculus [18])?
**A.** 1.5 s

**Q.** What about the Change (Rattus norvegicus [19]) of the same molecule?
**A.** 18.7%

**Q.** What about the ED50 (Mus musculus [1]) of the same molecule?
**A.** 13 µmol/kg
